Where only a bound is given, the exact number is not on record here.

Data set [1] concerns the target T1, CYP1A2 (Homo sapiens, UniProt P05177).
T1 sequence (P05177 whole entry): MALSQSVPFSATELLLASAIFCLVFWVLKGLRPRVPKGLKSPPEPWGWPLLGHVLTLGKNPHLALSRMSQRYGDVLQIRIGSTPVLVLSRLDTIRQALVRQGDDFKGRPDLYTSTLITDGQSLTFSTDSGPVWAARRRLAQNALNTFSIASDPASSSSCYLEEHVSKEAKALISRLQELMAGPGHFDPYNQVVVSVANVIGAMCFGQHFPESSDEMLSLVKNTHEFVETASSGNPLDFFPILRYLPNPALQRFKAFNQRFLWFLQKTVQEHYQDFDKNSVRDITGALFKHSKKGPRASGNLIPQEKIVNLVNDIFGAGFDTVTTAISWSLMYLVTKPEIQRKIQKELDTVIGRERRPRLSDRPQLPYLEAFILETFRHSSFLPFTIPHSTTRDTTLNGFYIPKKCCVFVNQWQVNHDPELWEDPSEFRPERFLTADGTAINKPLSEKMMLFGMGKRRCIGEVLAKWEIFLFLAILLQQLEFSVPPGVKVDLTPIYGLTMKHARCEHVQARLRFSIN
Kind of data set: Inhibition of CYP1A2 (unknown origin) at 10 uM relative to control. It counts as ADME.

Data set [2] addresses CYP3A4 (Homo sapiens, UniProt P08684). Description: Inhibition of CYP3A4 (unknown origin) at 10 uM relative to control. It counts as ADME.
A short description of data set [3]: Cytotoxicity against mouse NCTC clone 929 cells. It counts as cell-based.
A short description of data set [4]: Cytotoxicity against CHO-K1 cells. It counts as cell-based, Cricetulus griseus. The settings on record: chinese hamster.
Data set [5] relates to SARS-CoV-2. Description: Antiviral activity against SARS-CoV-2 infected in African green monkey Vero cells assessed as inhibition of viral infection by measuring nucleocapsid protein level by immunofluorescence microscopic analysis. The note with it: Severe acute respiratory syndrome coronavirus 2, Vero. It counts as functional, organism-based.
Data set [6] is described as follows: Stability in rat microsomes assessed as as parent compound remaining after 30 mins. It counts as ADME, Microsome. The settings on record: read-out: Stabilty. The procedure, abridged:
(§1)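 Liver microsomes from human, mouse and rat were used. The read-out is percent of parent compound remaining after 30 min incubation.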

The target of data set [7] is CYP2C19 (Homo sapiens, UniProt P33261). Description: Inhibition of CYP2C19 (unknown origin) at 10 uM relative to control. It counts as ADME.
CYP2C19, sequence (P33261 whole entry): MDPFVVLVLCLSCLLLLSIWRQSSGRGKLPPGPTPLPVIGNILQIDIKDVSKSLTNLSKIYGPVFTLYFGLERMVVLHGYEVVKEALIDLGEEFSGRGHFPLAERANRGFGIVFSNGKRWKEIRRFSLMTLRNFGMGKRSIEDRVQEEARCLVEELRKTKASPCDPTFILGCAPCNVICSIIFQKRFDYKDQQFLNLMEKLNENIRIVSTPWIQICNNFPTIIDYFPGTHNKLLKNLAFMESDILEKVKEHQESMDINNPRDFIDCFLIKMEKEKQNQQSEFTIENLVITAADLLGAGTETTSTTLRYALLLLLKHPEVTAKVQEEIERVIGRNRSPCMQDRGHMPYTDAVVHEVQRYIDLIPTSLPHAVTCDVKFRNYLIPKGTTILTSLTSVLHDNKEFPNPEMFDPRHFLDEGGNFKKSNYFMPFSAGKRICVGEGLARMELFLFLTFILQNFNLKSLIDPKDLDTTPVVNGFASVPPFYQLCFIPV
For data set [8], the system named is Vero. Kind of data set: Cytotoxicity against African green monkey Vero cells assessed as reduction of cell viability by WST-1 assay. The note with it: chlorocebus sabaeus. It counts as cell-based. For orientation: Tetrazolium assays rely on reduction of a dye to a coloured formazan, in cell work by metabolically active cells.
Data set [9] is described as follows: Stability in human microsomes assessed as as parent compound remaining after 30 mins. The settings on record: read-out: Stabilty. It counts as ADME, Microsome. The procedure, abridged: as §1
Data set [10] is described as follows: Stability in mouse microsomes assessed as as parent compound remaining after 30 mins. It counts as ADME, Microsome. The note with it: read-out: Stabilty. The procedure, abridged:
as §1

Data set [11] can be described thus: Selective index, ratio of CC50 for African green monkey Vero cells to IC50 for SARS-CoV-2 infected in African green monkey Vero cells.
Data set [12] is described as follows: Selective index, ratio of CC50 for African green monkey Vero cells to IC50 for MERS-CoV infected in African green monkey Vero cells.
The nature of data set [13]: Cytotoxicity against mouse NIH3T3 cells. It counts as cell-based.
The target of data set [14] is CYP2C9 (Homo sapiens, UniProt P11712). Kind of data set: Inhibition of CYP2C9 (unknown origin) at 10 uM relative to control. It counts as ADME.
CYP2C9, sequence (P11712 whole entry): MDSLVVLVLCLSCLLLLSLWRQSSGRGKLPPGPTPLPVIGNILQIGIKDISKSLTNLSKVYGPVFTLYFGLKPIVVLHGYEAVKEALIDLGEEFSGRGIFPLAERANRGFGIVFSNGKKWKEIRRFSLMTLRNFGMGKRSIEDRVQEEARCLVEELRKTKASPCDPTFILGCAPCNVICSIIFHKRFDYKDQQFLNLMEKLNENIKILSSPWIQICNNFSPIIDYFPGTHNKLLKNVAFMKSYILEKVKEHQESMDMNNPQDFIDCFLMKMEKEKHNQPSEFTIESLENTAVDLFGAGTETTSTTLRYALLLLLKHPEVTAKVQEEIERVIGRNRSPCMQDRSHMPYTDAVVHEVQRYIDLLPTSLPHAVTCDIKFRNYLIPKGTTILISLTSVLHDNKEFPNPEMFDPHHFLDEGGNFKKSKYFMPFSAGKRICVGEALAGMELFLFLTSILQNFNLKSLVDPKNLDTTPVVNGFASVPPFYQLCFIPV
The target of data set [15] is CYP2D6 (Homo sapiens, UniProt P10635). Kind of data set: Inhibition of CYP2D6 (unknown origin) at 10 uM relative to control. It counts as ADME.
CYP2D6, sequence (P10635 whole entry): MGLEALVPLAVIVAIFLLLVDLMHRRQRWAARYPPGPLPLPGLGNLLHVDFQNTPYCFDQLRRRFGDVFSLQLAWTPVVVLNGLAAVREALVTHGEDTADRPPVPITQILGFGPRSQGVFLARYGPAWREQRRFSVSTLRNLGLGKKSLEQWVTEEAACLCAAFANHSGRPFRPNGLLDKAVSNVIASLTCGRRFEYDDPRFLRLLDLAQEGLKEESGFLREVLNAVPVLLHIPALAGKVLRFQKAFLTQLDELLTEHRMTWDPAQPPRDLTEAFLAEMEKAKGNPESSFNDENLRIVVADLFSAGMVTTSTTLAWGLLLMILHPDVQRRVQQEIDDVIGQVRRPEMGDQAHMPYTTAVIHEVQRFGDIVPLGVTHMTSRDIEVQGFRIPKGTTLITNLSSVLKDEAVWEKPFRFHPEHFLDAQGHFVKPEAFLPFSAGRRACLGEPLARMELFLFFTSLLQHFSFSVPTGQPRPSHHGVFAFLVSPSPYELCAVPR
The subject of data set [16] is Middle East respiratory syndrome-related coronavirus. Description: Antiviral activity against MERS-CoV infected in African green monkey Vero cells assessed as inhibition of viral infection by measuring reduction in spike protein level by immunofluorescence microscopic analysis. It counts as functional, organism-based.
A short description of data set [17]: Oral bioavailability in rat at 10 mg/kg. It counts as ADME, organism-based. The settings on record: in vivo. The procedure, abridged:
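Rats received oral dosing at 10 mg/kg alongside intravenous dosing at 2 mg/kg. Values are the mean of experiments using three rats.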

Data set [18] concerns the target hERG (KCNH2) (Homo sapiens, UniProt Q12809). Description: Inhibition of human ERG at 10 uM relative to control.
The test system of data set [19] is HFL1. Kind of data set: Cytotoxicity against human HFL-1 cells. It counts as cell-based.
Data set [20] is described as follows: AUC in rat at 10 mg/kg, po. It counts as ADME, organism-based. Also noted: dose 10 mg/kg. The settings on record: in vivo. The procedure, abridged: (§2)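 Rats were dosed orally at 10 mg/kg. Values are the mean of experiments using three rats.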
Data set [21] in a line: Clearance in rat at 5 mg/kg, iv. It counts as ADME, organism-based. The settings on record: in vivo.
Data set [22] is described as follows: Half life in rat at 10 mg/kg, po. It counts as ADME, organism-based. The settings on record: in vivo. An outline of the steps: as §2
A short description of data set [23]: Half life in rat at 5 mg/kg, iv. It counts as ADME, organism-based. The settings on record: in vivo.
Data set [24] is described as follows: Protein binding in rat plasma at 5 uM. It counts as ADME, cell-free.
Data set [25] in a line: AUC in rat at 5 mg/kg, iv. It counts as ADME, organism-based. Also noted: dose 5 mg/kg. The settings on record: in vivo.
Data set [26] in a line: Tmax in rat at 10 mg/kg, po. The settings on record: in vivo. It counts as ADME, organism-based. The procedure, abridged:
as §2

Data set [27] can be described thus: Volume of distribution at steady state in rat at 5 mg/kg, iv. The settings on record: in vivo, read-out: Vdss. It counts as ADME, organism-based.

CYP3A4, sequence (P08684 whole entry): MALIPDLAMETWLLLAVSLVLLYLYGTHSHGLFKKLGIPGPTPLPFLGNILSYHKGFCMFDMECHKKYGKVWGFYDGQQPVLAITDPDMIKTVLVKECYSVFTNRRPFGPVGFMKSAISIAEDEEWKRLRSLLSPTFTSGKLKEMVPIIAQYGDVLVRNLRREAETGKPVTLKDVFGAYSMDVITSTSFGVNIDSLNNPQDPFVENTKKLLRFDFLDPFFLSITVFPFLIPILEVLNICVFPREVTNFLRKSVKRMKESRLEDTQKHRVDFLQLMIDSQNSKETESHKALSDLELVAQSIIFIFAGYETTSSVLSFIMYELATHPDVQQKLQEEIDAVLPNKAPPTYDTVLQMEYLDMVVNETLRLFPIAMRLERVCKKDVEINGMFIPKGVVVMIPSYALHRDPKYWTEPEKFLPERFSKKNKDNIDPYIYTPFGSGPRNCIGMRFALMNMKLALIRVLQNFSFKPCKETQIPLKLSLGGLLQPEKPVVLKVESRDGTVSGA
hERG (KCNH2), sequence (Q12809 whole entry): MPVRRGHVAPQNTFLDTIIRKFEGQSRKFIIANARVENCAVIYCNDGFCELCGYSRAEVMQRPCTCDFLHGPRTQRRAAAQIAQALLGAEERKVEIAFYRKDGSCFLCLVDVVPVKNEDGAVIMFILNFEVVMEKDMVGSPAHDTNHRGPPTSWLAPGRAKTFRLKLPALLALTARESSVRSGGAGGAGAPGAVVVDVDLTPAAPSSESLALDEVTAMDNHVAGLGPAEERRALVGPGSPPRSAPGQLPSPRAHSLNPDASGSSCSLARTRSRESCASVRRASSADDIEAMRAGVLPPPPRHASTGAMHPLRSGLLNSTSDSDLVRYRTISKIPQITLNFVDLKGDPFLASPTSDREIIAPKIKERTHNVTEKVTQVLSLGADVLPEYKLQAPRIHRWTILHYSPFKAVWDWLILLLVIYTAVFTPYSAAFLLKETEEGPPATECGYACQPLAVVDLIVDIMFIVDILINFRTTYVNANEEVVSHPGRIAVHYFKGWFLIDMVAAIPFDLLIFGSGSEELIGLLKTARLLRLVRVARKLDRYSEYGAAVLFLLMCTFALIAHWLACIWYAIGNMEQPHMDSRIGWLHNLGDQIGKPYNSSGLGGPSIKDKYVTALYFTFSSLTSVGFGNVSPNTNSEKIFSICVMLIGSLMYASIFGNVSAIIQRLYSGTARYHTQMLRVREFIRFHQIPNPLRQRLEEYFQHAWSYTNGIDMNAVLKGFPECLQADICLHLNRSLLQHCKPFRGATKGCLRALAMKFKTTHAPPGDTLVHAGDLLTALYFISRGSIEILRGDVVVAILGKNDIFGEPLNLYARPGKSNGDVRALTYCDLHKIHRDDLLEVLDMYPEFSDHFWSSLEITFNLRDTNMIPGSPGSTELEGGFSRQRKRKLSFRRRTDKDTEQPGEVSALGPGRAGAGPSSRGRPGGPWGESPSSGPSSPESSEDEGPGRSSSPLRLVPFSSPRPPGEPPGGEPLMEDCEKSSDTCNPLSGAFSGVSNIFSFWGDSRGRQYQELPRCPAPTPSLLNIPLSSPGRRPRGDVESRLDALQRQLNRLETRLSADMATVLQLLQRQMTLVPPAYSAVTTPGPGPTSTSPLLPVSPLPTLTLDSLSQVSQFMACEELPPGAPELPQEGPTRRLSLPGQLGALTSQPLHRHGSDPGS

Consider `O=c1[nH]c(Nc2cc(Cl)cc(Cl)c2)nc2cc(Cl)ccc12`, for which the inhibition at 10 µM in [1] is 15%; in data set [2] it was 32%; in data set [7], less than 1%; in data set [14], 18%; in data set [15], 20%; in data set [18], 38%. Also, the CC50 is 31 µM in data set [3]; 11 µM in data set [4]; greater than 25 µM in [8]; greater than 100 µM in [13]; 7.5 µM in [19]. Moreover, the IC50 was 0.23 µM in [5] and 0.93 µM in data set [16]. Further, the values for the remaining at 0.5 h in data set [6], in data set [9] and in data set [10] were 105%, 99% and 112%, respectively. Besides, the “Ratio CC50/IC50” value is 110 in [11] and 27 in data set [12]. Besides, the bioavailability in data set [17] was determined as 15.6%.
In the case of `O=c1[nH]c(Nc2cc(Cl)cc(Cl)c2)nc2cccc(O)c12`, the inhibition at 10 µM in data set [1] is 65%; in data set [2], 65%; in data set [7] it was 12%; in data set [14], 34%; in data set [15] it was 46%; in data set [18] it was 28%. Besides, the cytotoxic concentration (CC50) in [3] was 27 µM; in data set [4], 28 µM; in data set [8], greater than 25 µM; in [13] it was 60 µM; in data set [19], 9.6 µM. In addition, the IC50 in data set [5] came out at 0.15 µM; in data set [16], 1.02 µM. Besides, the remaining at 0.5 h worked out at 54% in data set [6], 55% in [9] and 42% in [10]. The AUC turned out to be 1010 ng·h/mL in data set [20] and 6500 ng·h/mL in data set [25]. The compound also gave a clearance in data set [21] of 11.2 mL/min/kg. Besides, the half-life in [22] was 42 h; in data set [23], 9.2 h. The compound also registered a PPB in [24] of 97%. Moreover, the “Ratio CC50/IC50” value was 168 in data set [11] and 25 in data set [12]. This compound also showed a bioavailability in data set [17] of 7.8%. Also, in data set [26], the Tmax was 1 h. Moreover, in data set [27], the Vd was 6.8 L/kg.

As a reminder, the inhibition is how much of the control response was suppressed. Broadly, the CC50 is the concentration that lowers cell viability or growth by half. As usually defined, the IC50 is the midpoint of a concentration-inhibition curve. As a reminder, the bioavailability is dose-corrected exposure relative to a reference, in per cent. By AUC is commonly meant concentration integrated over time. Usually clearance stands for the rate of elimination divided by the concentration. In general, half-life refers to the time in which the quantity being followed falls by half. The term Tmax denotes the time from dosing to the highest level.

The values above are taken from ChEMBL document CHEMBL4732249, “Design, synthesis and biological evaluation of 2-aminoquinazolin-4(3H)-one derivatives as potential SARS-CoV-2 and MERS-CoV treatments” (Bioorg Med Chem Lett, 2021).
